ChEMBL document CHEMBL5126625, “Discovery of AZD4831, a Mechanism-Based Irreversible Inhibitor of Myeloperoxidase, As a Potential Treatment for Heart Failure with Preserved Ejection Fraction” (J Med Chem, 2022)
In brackets after ≈: the same amount, converted by molar mass.

What was measured:
Myeloperoxidase [1] = target: T1, Myeloperoxidase (Homo sapiens, UniProt P05164); experiment: Inhibition of MPO (unknown origin) measured after 15 mins in presence of H2O2 by chemiluminescence assay
T1 sequence (P05164 whole entry): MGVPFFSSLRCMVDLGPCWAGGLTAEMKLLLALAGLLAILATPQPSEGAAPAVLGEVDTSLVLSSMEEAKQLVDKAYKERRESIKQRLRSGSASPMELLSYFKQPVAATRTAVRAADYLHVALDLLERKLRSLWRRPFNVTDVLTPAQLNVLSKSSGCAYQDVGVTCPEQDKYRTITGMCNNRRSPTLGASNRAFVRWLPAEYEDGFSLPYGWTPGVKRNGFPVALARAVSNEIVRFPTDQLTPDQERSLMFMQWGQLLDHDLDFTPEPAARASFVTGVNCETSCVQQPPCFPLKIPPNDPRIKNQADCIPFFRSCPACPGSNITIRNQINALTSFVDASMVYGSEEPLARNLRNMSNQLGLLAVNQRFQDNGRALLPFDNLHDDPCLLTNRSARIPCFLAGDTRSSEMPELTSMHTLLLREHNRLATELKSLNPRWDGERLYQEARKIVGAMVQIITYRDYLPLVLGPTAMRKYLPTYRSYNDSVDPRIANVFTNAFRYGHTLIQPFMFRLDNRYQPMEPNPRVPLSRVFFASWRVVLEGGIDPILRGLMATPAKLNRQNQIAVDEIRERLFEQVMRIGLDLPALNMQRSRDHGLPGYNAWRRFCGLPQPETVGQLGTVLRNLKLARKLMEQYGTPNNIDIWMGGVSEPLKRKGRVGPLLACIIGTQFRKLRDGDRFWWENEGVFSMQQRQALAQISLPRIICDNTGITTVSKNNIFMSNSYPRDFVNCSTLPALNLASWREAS

Myeloperoxidase [2] = target: T1, Myeloperoxidase; experiment: Inhibition of MPO in human HL-60 cells measured after 15 mins in presence of H2O2 by chemiluminescence assay; assay type: cell-based
Thyroid peroxidase = target: T2, Thyroid peroxidase (Homo sapiens, UniProt P07202); experiment: Inhibition of human recombinant TPO (1 to 839 residues) expressed in baculovirus-infected insect cells measured after 15 mins in presence of H2O2 by chemiluminescence assay
T2 sequence (P07202 whole entry): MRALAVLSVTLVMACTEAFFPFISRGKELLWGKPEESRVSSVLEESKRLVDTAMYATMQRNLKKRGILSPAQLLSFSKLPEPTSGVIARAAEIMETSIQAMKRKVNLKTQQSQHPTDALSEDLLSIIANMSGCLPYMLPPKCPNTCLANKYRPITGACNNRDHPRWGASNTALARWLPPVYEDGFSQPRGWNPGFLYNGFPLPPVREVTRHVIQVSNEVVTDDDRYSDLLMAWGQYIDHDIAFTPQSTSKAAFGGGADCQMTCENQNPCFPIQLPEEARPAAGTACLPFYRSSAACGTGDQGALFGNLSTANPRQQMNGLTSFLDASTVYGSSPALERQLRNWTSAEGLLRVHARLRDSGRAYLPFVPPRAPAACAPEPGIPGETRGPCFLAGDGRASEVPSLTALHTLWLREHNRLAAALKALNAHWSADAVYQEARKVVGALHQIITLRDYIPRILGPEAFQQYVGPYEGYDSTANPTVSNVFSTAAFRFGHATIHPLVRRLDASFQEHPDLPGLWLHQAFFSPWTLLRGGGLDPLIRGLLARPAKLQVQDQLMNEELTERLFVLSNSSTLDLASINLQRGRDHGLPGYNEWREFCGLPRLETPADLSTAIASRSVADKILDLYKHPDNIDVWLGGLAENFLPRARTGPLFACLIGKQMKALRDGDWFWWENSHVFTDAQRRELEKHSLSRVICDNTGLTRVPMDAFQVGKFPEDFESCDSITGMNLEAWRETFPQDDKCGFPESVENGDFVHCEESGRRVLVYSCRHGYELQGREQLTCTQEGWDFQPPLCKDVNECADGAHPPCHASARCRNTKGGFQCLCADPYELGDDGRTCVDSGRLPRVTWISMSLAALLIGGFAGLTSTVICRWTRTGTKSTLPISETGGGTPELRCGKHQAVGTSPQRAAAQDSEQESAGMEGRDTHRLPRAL
Summary of the method: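 IC50 determined against purified enzyme in an in vitro chemiluminescent assay.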

[3] = Lipophilicity, log D of the compound; conditions: octanol/water
[4] = Apparent permeability of the compound across apical to basolateral side in human Caco-2 cells at 10 uM by LC-MS/MS analysis
physchem = conditions: phosphate buffer, pH 7.4
Cytochrome P450 2C9 = Cytochrome P450 2C9 (Homo sapiens, UniProt P11712); experiment: Inhibition of human recombinant CYP2C9 using coumarin as substrate preincubated with enzyme for 10 mins followed by NADPH addition and measured after 20 to 50 mins by fluorescence based method
Sequence of Cytochrome P450 2C9 (P11712 whole entry): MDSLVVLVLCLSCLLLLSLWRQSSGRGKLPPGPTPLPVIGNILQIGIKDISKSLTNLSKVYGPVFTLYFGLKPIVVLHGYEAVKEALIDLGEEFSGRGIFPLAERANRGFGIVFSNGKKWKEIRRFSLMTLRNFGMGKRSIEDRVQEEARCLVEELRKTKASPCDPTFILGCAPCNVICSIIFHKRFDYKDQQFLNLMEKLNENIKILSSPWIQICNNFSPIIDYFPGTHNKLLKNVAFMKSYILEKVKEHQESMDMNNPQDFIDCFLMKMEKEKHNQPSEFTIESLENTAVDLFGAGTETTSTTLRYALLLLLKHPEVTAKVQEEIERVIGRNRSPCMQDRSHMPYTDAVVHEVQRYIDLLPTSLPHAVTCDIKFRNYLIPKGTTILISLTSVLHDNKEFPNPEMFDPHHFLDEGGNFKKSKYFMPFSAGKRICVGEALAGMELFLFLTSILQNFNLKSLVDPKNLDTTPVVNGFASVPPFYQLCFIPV

Cytochrome P450 2D6 = Cytochrome P450 2D6 (Homo sapiens, UniProt P10635); experiment: Inhibition of CYP2D6 (unknown origin) using coumarin as substrate preincubated with enzyme for 10 mins followed by NADPH addition and measured after 20 to 50 mins by fluorescence based method
Sequence of Cytochrome P450 2D6 (P10635 whole entry): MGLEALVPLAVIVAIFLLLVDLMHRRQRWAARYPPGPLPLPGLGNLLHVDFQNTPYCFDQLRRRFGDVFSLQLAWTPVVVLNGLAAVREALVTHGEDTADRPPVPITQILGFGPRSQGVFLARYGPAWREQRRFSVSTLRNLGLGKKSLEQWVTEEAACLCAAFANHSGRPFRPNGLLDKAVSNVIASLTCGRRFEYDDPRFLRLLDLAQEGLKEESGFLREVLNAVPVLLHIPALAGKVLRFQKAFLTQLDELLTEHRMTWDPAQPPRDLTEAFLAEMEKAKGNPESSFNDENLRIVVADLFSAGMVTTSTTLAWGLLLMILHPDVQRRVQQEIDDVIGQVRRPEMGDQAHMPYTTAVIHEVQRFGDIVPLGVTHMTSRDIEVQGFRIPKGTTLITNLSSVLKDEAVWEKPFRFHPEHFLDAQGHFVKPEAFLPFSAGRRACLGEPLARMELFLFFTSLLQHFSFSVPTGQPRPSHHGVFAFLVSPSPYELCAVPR

Cytochrome P450 1A2 = target: T3, Cytochrome P450 1A2 (Homo sapiens, UniProt P05177); experiment: Inhibition of human recombinant CYP1A2 using coumarin as substrate preincubated with enzyme for 10 mins followed by NADPH addition and measured after 20 to 50 mins by fluorescence based method
T3 sequence (P05177 whole entry): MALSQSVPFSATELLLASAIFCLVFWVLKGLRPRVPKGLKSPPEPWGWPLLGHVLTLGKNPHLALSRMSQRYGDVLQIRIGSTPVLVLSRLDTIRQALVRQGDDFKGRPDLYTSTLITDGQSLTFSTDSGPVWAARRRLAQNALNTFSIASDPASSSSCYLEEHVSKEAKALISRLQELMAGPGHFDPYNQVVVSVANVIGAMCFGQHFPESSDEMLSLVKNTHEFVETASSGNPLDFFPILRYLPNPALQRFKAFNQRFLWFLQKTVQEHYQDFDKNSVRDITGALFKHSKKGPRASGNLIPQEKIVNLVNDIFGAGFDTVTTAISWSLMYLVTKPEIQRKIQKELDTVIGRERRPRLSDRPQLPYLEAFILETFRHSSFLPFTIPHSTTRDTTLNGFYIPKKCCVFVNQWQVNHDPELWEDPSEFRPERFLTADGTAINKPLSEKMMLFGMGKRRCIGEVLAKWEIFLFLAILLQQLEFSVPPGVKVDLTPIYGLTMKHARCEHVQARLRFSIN

Cytochrome P450 2C19 = Cytochrome P450 2C19 (Homo sapiens, UniProt P33261); experiment: Inhibition of human recombinant CYP2C19 using coumarin as substrate preincubated with enzyme for 10 mins followed by NADPH addition and measured after 20 to 50 mins by fluorescence based method
Sequence of Cytochrome P450 2C19 (P33261 whole entry): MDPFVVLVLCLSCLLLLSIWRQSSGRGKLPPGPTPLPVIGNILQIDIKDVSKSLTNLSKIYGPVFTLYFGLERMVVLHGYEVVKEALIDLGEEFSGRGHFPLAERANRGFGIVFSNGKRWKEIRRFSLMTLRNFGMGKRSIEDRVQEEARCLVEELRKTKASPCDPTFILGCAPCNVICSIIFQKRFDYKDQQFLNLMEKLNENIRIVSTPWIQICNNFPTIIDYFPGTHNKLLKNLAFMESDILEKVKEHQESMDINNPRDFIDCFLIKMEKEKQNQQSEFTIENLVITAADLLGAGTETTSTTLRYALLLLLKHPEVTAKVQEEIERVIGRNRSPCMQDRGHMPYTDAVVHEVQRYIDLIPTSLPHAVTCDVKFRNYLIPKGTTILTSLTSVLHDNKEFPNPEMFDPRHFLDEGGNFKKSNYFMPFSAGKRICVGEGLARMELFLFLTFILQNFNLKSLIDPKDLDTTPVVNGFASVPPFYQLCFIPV

[5] = Oral bioavailability in Wistar Han rat measured up to 24 hrs by LC-MS/MS analysis; assay type: ADME, organism-based; conditions: in vivo
[6] = Oral bioavailability in Beagle dog measured up to 24 hrs by LC-MS/MS analysis; assay type: ADME, organism-based, Canis lupus familiaris; conditions: in vivo
[7] = target: Voltage-gated inwardly rectifying potassium channel KCNH2 (Homo sapiens, UniProt Q12809)
Sequence of Voltage-gated inwardly rectifying potassium channel KCNH2 (Q12809 whole entry): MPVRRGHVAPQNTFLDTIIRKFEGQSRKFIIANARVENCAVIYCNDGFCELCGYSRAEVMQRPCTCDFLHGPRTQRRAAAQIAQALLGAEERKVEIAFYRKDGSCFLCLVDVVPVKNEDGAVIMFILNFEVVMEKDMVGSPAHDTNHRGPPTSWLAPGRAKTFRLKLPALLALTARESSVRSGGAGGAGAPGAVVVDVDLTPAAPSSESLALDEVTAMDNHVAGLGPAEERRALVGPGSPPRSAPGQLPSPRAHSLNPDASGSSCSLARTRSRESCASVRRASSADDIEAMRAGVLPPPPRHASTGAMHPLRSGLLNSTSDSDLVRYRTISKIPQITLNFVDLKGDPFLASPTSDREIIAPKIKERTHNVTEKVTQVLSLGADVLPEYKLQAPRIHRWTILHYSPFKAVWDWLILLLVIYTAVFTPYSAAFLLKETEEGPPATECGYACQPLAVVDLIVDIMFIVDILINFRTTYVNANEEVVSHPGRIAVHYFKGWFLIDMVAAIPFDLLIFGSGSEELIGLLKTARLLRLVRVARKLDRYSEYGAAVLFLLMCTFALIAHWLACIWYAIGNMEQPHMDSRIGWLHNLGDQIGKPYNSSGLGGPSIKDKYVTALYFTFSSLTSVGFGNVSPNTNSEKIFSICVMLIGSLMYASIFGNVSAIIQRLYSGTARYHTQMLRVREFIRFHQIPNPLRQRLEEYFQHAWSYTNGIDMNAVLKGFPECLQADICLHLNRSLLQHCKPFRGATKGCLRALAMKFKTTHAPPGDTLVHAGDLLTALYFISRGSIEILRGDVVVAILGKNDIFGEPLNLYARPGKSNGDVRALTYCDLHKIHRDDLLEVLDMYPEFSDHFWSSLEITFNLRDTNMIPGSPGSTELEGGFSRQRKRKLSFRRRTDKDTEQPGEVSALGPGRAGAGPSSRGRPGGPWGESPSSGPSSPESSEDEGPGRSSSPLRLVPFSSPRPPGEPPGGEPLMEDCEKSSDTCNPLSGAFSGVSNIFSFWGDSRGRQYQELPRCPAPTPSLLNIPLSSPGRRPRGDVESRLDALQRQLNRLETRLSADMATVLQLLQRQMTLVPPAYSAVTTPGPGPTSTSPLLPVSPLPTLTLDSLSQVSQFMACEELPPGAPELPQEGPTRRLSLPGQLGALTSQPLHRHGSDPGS

Cytochrome P450 3A4 = Cytochrome P450 3A4 (Homo sapiens, UniProt P08684)
Sequence of Cytochrome P450 3A4 (P08684 whole entry): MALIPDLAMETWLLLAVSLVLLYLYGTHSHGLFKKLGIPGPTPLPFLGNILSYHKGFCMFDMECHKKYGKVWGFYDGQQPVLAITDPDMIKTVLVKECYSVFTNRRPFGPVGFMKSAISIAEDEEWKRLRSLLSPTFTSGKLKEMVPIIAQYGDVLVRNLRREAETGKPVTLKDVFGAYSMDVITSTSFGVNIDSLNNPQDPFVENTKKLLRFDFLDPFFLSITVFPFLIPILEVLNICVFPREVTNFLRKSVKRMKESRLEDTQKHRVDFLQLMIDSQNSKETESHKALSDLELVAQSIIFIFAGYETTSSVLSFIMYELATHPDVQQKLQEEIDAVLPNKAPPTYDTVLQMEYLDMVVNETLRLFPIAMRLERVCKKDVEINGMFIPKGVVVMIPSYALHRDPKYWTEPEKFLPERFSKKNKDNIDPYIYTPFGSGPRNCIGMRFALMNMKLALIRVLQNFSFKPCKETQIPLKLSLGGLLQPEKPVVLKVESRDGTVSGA

[8] = Drug uptake in human liver microsomes assessed as covalent binding at 10 uM incubated for 60 mins by LC/MS analysis; assay type: ADME, Microsome; conditions: 1 h
Summary of the method: (§1)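 Human liver microsomes incubated with the [14C]-labelled compound to measure covalent binding to microsomal protein.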

[9] = Drug uptake in human liver microsomes assessed as covalent binding at 10 uM incubated for 60 mins in presence of NADPH by LC/MS analysis; assay type: ADME, Microsome; conditions: 1 h; summary of the method: as §1
[10] = Drug uptake in heat-inactivated human liver microsomes assessed as covalent binding at 10 uM incubated for 60 mins by LC/MS analysis; assay type: ADME, Microsome; conditions: 1 h; summary of the method: as §1
[11] = Drug uptake in human liver microsomes assessed as covalent binding at 10 uM incubated for 60 mins in presence of formaldehyde by LC/MS analysis; assay type: ADME, Microsome; conditions: 1 h
Summary of the method: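 Covalent binding of the [14C]-labelled compound in human liver microsome incubations with 5 mM formaldehyde added.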

[12] = Drug uptake in human hepatocytes assessed as covalent binding measured per mg protein; assay type: ADME, cell-based, Hepatocyte
Summary of the method: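 [14C]-labelled compound incubated with human hepatocytes; covalently bound radioactivity expressed as pmol per mg protein.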

Myeloperoxidase [13] = target: T1, Myeloperoxidase; experiment: Displacement of benzhydroxamic acid from native state MPO (unknown origin) by 1D NMR reporter assay
[14] = Drug uptake in Lister Hooded rat liver assessed as nonextractable fraction at 4.55 umol/kg, po measured after 24 hrs by whole body autoradiography; assay type: ADME, organism-based; conditions: in vivo, at 4.55 µmol/kg
Summary of the method: (§2)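 Rats were given a single oral dose of 10 MBq/kg of the [14C]-labelled compound. Whole-body autoradiography was done 24 h post-dose on sections before and after extraction, with the nonextractable liver fraction taken from the extracted sections. Whole-body drug-related material was also measured at 7 days.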

[15] = Drug uptake in Lister Hooded rat pigmented skin at 4.55 umol/kg, po measured after 24 hrs by whole body autoradiography; assay type: ADME, organism-based, Skin of body; conditions: in vivo, dose 4.55 µmol/kg; summary of the method: as §2
[16] = Drug uptake in Lister Hooded rat eyes at 4.55 umol/kg, po measured after 24 hrs by whole body autoradiography; assay type: ADME, organism-based, Eye; conditions: in vivo, dose 4.55 µmol/kg; summary of the method: as §2
[17] = Drug uptake in Lister Hooded rat at 4.55 umol/kg, po measured after 7 days by whole body autoradiography; assay type: ADME, organism-based; conditions: in vivo, 168 h, at 4.55 µmol/kg, time 7 day; summary of the method: as §2

Structure (SMILES)	IC50 (Myeloperoxidase [1])	IC50 (Myeloperoxidase [2])	IC50 (Thyroid peroxidase)	logD [3]	Papp A→B at 10 µM [4]	solubility thermodynamic at 18 h (physchem)	further results
CC(=O)NCc1cc(Cl)ccc1Cn1c(=S)[nH]c(=O)c2[nH]ccc21	140 nM	16000 nM	1400 nM	2	11 ×10⁻⁶ cm/s	3.3 µM (≈ 1.2 µg/mL)	
O=c1[nH]c(=S)n(Cc2ccccc2CN2CCC2)c2cc[nH]c12	15.1 nM	6600 nM	1500 nM	1	19 ×10⁻⁶ cm/s	930 µM (≈ 304 µg/mL)	
C[C@H](N)c1cc(Cl)ccc1Cn1c(=S)[nH]c(=O)c2[nH]ccc21			1100 nM	1.4	10 ×10⁻⁶ cm/s	850 µM (≈ 285 µg/mL)	
C[C@@H](N)c1cc(Cl)ccc1Cn1c(=S)[nH]c(=O)c2[nH]cnc21			770 nM				
CC(C)NCc1ccccc1Cn1c(=S)[nH]c(=O)c2[nH]ccc21	30.9 nM	13000 nM	8100 nM	0.9	12 ×10⁻⁶ cm/s	140 µM (≈ 46 µg/mL)	
COc1ccc(Cl)cc1-c1cc(=O)[nH]c(=S)n1CC(N)=O [PF-06282999]			990 nM				
NCc1cc(Cl)ccc1Cn1c(=S)[nH]c(=O)c2[nH]ccc21			1300 nM	1.2	6 ×10⁻⁶ cm/s	42 µM (≈ 13.5 µg/mL)	IC50 (Cytochrome P450 2C9): > 30000 nM; IC50 (Cytochrome P450 2D6): > 30000 nM; IC50 (Cytochrome P450 1A2): > 30000 nM; IC50 (Cytochrome P450 2C19): > 30000 nM; bioavailability [5]: 68%; bioavailability [6]: 45%; IC50 [7]: > 40000 nM; IC50 (Cytochrome P450 3A4): 19000 nM
NCc1cc(Cl)ccc1Cn1c2cc[nH]c2c(=O)[nH][14c]1=S							Drug uptake [8]: Active; Drug uptake [9]: Active; Drug uptake [10]: Active; Drug uptake [11]: Active; Drug uptake [12]: 95 pmol
CNCc1cc(Cl)ccc1Cn1c(=S)[nH]c(=O)c2[nH]ccc21	15.9 nM	6600 nM	2100 nM	1.3	17 ×10⁻⁶ cm/s	160 µM (≈ 53.6 µg/mL)	bioavailability [5]: 60%; bioavailability [6]: 72%; IC50 [7]: 10000 nM; IC50 (Cytochrome P450 3A4): > 30000 nM
CC(C)NCc1ccccc1Cn1c(=S)[nH]c(=O)c2[nH]cnc21	38.6 nM	80000 nM	4200 nM	0.3	0.89 ×10⁻⁶ cm/s	18 µM (≈ 5.93 µg/mL)	
CNCc1ccc(Cl)cc1Cn1c(=S)[nH]c(=O)c2[nH]ccc21	27.1 nM	6100 nM	1900 nM	1.1	9.6 ×10⁻⁶ cm/s	210 µM (≈ 70.3 µg/mL)	
CN[C@H](C)c1cc(Cl)ccc1Cn1c(=S)[nH]c(=O)c2[nH]ccc21 (racemic)	12.7 nM	4600 nM	1100 nM	1.5	19 ×10⁻⁶ cm/s	190 µM (≈ 66.3 µg/mL)	
CNCc1c(Cl)cccc1Cn1c(=S)[nH]c(=O)c2[nH]ccc21	39.3 nM	9400 nM	4200 nM	1.3	19 ×10⁻⁶ cm/s	150 µM (≈ 50.2 µg/mL)	
O=c1[nH]c(=S)n(C[C@H]2CCCO2)c2nc[nH]c12	279 nM	29000 nM	2400 nM				Kd (Myeloperoxidase [13]): 63100 nM
C[C@@H](N)c1cc(Cl)ccc1Cn1c2cc[nH]c2c(=O)[nH][14c]1=S							Drug uptake [14]: < 0.2%; Drug uptake [15]: Active; Drug uptake [16]: Active; Drug uptake [17]: 0.1%
NC(c1ccccc1)c1ccccc1Cn1c(=S)[nH]c(=O)c2[nH]ccc21 (stereo not drawn)			1390 nM	1.7	18 ×10⁻⁶ cm/s	8.3 µM (≈ 3.01 µg/mL)	
O=c1[nH]c(=S)n(Cc2ccc(F)cc2)c2nc[nH]c12			590 nM				
